This is an account of results in PubChem BioAssay.

The source made the active and inactive calls.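 The calls were made as follows, unless noted: active = a full or partial loss of lipid-probe fluorescence in the fish gall bladder, intestine or both, judged by eye; inactive = no fluorescence loss, or compound toxic to the fish.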

Experiment [1] is described as follows: inhibitors of TNFa-induced NFkB p65 translocation, primary screen, imaging, HUVEC, MLSMR starter and 10KST1 sets (AID 438;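 active = inhibition above 20% together with a positive visual image hit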;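 also: compound added about 3h40 before a 20 min TNFalpha stimulation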;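 as to inhibition: signal is the nuclear over cytoplasmic p65 intensity ratio per well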). As to conditions: HUVEC TNFa-induced p65 nuclear translocation; cell count: measured here: nuclei count (cytotoxicity indicator), at 2.08 µM; inhibition: at 2 µM, stronger effect = higher value, 0% TNFa-plus-vehicle, 100% no-TNFa wells.
Experiment [2] is described as follows: endothelial E-selectin expression blockers – imaging, HUVEC, immunofluorescence, MLSMR starter and 10KST1 sets, primary screen (AID 487;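 active = visually confirmed hit in the image check and inhibition above 20%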;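 as to inhibition: signal is fraction of cell area covered by stained E-selectin grains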;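 as to nuclei count: 100% = median nuclei count of all wells on the same plate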). The conditions noted are these: HUVEC TNFalpha-induced E-selectin immunofluorescence imaging, at 2 µM; inhibition: stronger effect = higher value; nuclei count: measured here: cell number, toxicity.
Experiment [3] in a line: Primary imaging screen for DUSP6 inhibitors that restore phospho-Erk in transfected HeLa cells, chemical complementation (AID 609;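 active = compounds giving at least 50% inhibition in the cell-based MKP-3 phosphatase rescue imaging test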;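 as to inhibition: phospho-Erk level distribution per well compared with pooled transfected vehicle control wells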). As to conditions: HeLa MKP-3 transfected, phospho-Erk imaging KS statistic, at 10 µM, cells stimulated with TPA for 15 min.
Experiment [4] concerns the target Dual specificity protein phosphatase 6 (Homo sapiens) (UniProt Q16828). The description is as above. The conditions noted are these: HeLa MKP-3 transfected, phospho-Erk imaging KS statistic; at 10 µM; stronger effect = higher value; cells stimulated with TPA for 15 min.
The target in experiment [5] is Voltage-gated potassium channel subunit beta-2 (Rattus norvegicus) (UniProt P62483). Nature of the experiment: inhibitors of rat Kvbeta2 reductase activity – biochemical, NADPH fluorescence, primary screen (AID 622;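 active = fluorescence slope higher than the sample average by over 3 SD, cut at about -0.22 in these data, passing the limit was not always enough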;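 also: slope of raw intensity against log time taken from 70 to 1610 s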). The conditions noted are these: recombinant KvBeta, 4-cyanobenzaldehyde reduction, at 10 µM, stronger effect = higher value.
Sequence of Voltage-gated potassium channel subunit beta-2 (Rattus norvegicus) (P62483 whole entry, looked up): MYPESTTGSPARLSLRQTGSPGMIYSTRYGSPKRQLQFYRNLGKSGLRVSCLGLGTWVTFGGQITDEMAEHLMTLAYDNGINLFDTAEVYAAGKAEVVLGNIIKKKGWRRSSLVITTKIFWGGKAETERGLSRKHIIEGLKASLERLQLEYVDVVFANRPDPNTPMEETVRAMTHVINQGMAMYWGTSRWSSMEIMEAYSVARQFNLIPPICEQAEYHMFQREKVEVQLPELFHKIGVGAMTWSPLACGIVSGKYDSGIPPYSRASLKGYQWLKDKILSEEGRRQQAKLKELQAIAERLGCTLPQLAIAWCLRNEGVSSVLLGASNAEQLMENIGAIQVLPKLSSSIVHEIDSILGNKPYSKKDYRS
For experiment [6] the target is unchanged. Description: enhancers of rat Kvbeta2 NADPH turnover – biochemical, NADPH fluorescence, primary screen (AID 623;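 active = NADPH fluorescence slope more negative than the mean of all samples by about 3 SD, 99.7% confidence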;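 also: fluorescence intensity change per second fitted from 20 to 320 s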). As to conditions: Recombinant KvBeta, NADPH fluorescence decrease slope, 10 min; at 10 µM; stronger effect = lower value.
The target of experiment [7] is Muscarinic acetylcholine receptor M4 (Homo sapiens) (UniProt P08173). Description: M4-linked GIRK flux change, two-sided – cell-based, HEK293 M4/GIRK, thallium flux, BTC-AM, M4 allosteric agonist project, primary screen (AID 625;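 active = fluorescence slope after compound addition differing from the mean of all tested samples at 99.7% confidence, mostly higher but some lower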;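 also: thallium influx through GIRK channels coupled to M4 in HEK293 cells with BTC-AM dye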). The conditions noted are these: at 10 µM, actives lie on both sides. In outline:
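assay system = HEK293 cells with M4 receptor and GIRK channels | medium = pH 7.3 thallium assay buffer | doses = 10 µM final, single point | timing = cells overnight at 37 °C, BTC-AM loading 1 h, reads 2 min total | signal = BTC-AM fluorescence, 1 Hz kinetic reads | read-out = post-addition slope, 15–24 s, of baseline-normalized fluorescence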

Experiment [8] is described as follows: inhibitors of larval lipid processing in zebrafish, primary screen, whole organism, PED6 fluorescence, gall bladder and intestine (AID 686).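 Also: larvae 5 to 7 days old with five fish per well; signal comes from phospholipase A2 cleavage of quenched PED6 carried via bile; overnight exposure to compound and PED6 before scoring.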 As to conditions: Zebrafish larvae PED6 lipid processing, fluorescence scoring; screened at 20 µM (by protocol). In outline: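 Also added: quenched phospholipase substrate PED6, 100 nM final, ingested by larvae; System: zebrafish larvae, 5-7 d; Quantity: 5 larvae per well; Compound: 20 µM single dose; Schedule: overnight compound and PED6 incubation; Read-out: visual per-well fluorescence inhibition score; Measured by: By-eye fluorescence microscopy; Medium: E3.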

Experiment [9] can be described thus: loss of swimming-algae plug formation – whole organism, Chlamydomonas reinhardtii, WT vs cilia-less mutant, absorbance, 96-well, primary screen (AID 463189;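 active = inhibition at or above 50% relative to wild type and mutant plate controls; inactive = inhibition below 50%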;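 also: 0% = wild type cc124 cells in DMSO and 100% = ciliumless bld1 mutant cells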). As to conditions: Chlamydomonas reinhardtii gravitaxis, OD600 absorbance, 2 days; at 10 µM; stronger effect = higher value.
[10] abbreviates: measured here: cell density z-score.
[11] abbreviates: measured here: nuclear c-Myc green intensity z-score.
The mark [12] stands for this setting: measured here: nuclear pErk red intensity z-score, stronger effect = higher value.

Sequence of Muscarinic acetylcholine receptor M4 (Homo sapiens) (P08173 whole entry, looked up): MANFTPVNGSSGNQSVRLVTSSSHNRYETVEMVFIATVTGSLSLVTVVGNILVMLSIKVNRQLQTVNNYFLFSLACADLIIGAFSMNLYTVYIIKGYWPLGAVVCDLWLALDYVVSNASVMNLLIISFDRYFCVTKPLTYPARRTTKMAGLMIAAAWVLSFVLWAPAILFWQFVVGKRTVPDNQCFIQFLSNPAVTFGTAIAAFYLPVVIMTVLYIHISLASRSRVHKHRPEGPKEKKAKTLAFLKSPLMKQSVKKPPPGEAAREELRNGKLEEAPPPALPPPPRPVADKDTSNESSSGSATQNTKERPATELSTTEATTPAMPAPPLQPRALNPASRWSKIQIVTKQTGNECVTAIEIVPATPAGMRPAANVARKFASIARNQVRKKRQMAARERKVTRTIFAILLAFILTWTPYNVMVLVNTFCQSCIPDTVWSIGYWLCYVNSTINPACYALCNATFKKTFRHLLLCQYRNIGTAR
Sequence of Dual specificity protein phosphatase 6 (Homo sapiens) (Q16828 whole entry, looked up): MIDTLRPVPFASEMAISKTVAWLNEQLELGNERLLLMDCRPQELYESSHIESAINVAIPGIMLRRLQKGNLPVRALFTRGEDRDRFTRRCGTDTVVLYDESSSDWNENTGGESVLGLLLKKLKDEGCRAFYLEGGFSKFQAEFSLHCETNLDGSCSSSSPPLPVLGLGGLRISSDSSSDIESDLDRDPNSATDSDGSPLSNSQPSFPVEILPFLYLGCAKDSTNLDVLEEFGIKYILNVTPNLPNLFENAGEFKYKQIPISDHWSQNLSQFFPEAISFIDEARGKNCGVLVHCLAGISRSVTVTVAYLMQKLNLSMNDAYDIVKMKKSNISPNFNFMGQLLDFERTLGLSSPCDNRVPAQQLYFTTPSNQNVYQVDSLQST

As for `CCCC1C(c2ccc(OC)cc2)C(C#N)(C#N)C2(C#N)CC1(N)NC2=O` (stereo unspecified), the cell count in [1] turned out to be 369. In addition, the inhibition (in general, the change of the read-out against control, counted positive when it falls) in experiment [1] is -0.7% (inactive); in experiment [2] it was -28.9% (inactive); in experiment [4] it was -2.69% (inactive); in [9] it was -15.7% (inactive). In experiment [2], this compound came in with a nuclei count of 84.9%. In addition, the z-score in experiment [3] (setting [10]) was -2.59; in experiment [3] (setting [11]), 2.42; in experiment [3] (setting [12]), -0.136. Moreover, the fluorescence slope in experiment [5] is -0.495 (inactive); in experiment [7], 0.00515 (inactive). Further, the NADPH fluorescence slope in experiment [6] was 3.3e-05 (inactive). Besides, the compound was called inactive in [8].
On to `Cc1cc(=O)oc(C)c1C(=O)NCC(C)NC(=O)c1c(C)cc(=O)oc1C` (stereo unspecified), for which the cell count in experiment [1] was determined as 531. Further, the inhibition is 3.7% (inactive) in [1], 32.8% (inactive) in [2], 19.8% (inactive) in [4] and 20.8% (inactive) in experiment [9]. Also, in experiment [2], the nuclei count came to 164%. Moreover, the z-score in experiment [3] (setting [10]) was 0.5; in [3] (setting [11]), -1.12; in experiment [3] (setting [12]), -0.355. Further, the results for the fluorescence slope in experiment [5] and in [7] were -0.384 (inactive) and 0.00562 (inactive), respectively. For the same compound, the NADPH fluorescence slope in [6] is -5.3e-05 (inactive). Besides, in [8], the compound was called inactive.
For the compound `Cc1cc(=O)oc(C)c1C(=O)n1nc(C)c2c1C[C@@H]1[C@H]2C1(C)C`, in [1], the cell count was determined as 553. In addition, the inhibition in experiment [1] was -3.8% (inactive); in experiment [2], -44.9% (inactive); in [4], 15.9% (inactive); in [9], -9.72% (inactive). Further, the nuclei count in [2] is 176%. In addition, the z-score in [3] (setting [10]) is 0.489; in [3] (setting [11]) it was 0.72; in experiment [3] (setting [12]) it was -1.17. Further, the fluorescence slope is -0.403 (inactive) in experiment [5] and 0.00461 (inactive) in experiment [7]. Further, the NADPH fluorescence slope in [6] is -3.7e-05 (inactive). For the same compound, the compound was called inactive in [8].
As to `O=C(Nc1ncccc1Cl)c1cccc(F)c1`, the cell count in experiment [1] worked out at 527. Also, the inhibition in experiment [1] was 0.8% (inactive); in experiment [2], 19.5% (inactive); in experiment [4], 3.42% (inactive); in [9] it was 34.1% (inactive). For the same compound, in experiment [2], the nuclei count was found to be 88.6%. In addition, the z-score is -1.41 in [3] (setting [10]), 0.161 in experiment [3] (setting [11]) and -0.3 in experiment [3] (setting [12]). Further, the fluorescence slope in [5] was -0.419 (inactive); in experiment [7], 0.0047 (inactive). Besides, the NADPH fluorescence slope in experiment [6] is 1.2e-05 (inactive). Besides, the call in [8] was inactive.
For the compound `Cc1c(C)n(C(=O)CSc2nccn2C)c2ccccc12`, in experiment [1], the cell count turned out to be 625. The inhibition in [1] was 8.3% (inactive); in experiment [2] it was -34.7% (inactive); in experiment [4], 1.63% (inactive); in [9], -7.86% (inactive). The compound further had a nuclei count in [2] of 106%. Further, the figures for the z-score in [3] (setting [10]), in [3] (setting [11]) and in experiment [3] (setting [12]) were -0.766, 1.61 and 0.593, respectively. Also, the results for the fluorescence slope in experiment [5] and in experiment [7] were -0.416 (inactive) and 0.00619 (inactive), respectively. In addition, the NADPH fluorescence slope in experiment [6] is -3.5e-05 (inactive). Moreover, in [8], the compound was called inactive.
In the case of `CCOc1ccc(C2C(C#N)=C(N)Oc3cc(C)n(CCN4CCOCC4)c(=O)c32)cc1OCC` (stereo unspecified), the cell count in [1] is 556. Also, the inhibition in [1] was -10.8% (inactive); in experiment [2] it was -15.2% (inactive); in experiment [4] it was -10.1% (inactive); in experiment [9], 7.88% (inactive). In experiment [2], this compound yielded a nuclei count of 167%. Also, the z-score was -0.219 in experiment [3] (setting [10]), 1.25 in experiment [3] (setting [11]) and -0.841 in experiment [3] (setting [12]). For the same compound, the fluorescence slope in experiment [5] is -0.458 (inactive); in experiment [7], 0.0054 (inactive). For the same compound, the NADPH fluorescence slope in [6] is -4.1e-05 (inactive). Also, in [8], the outcome was inactive.
Take `Cc1c(=O)n(OCc2c(F)cccc2F)c2ccccc2[n+]1[O-]`: in experiment [1], the cell count was 542. The inhibition in [1] was -10.8% (inactive); in experiment [2], -125% (inactive); in experiment [4] it was 3.97% (inactive); in experiment [9], -0.428% (inactive). Moreover, the nuclei count in [2] is 163%. Further, the z-score in experiment [3] (setting [10]) is -0.166; in [3] (setting [11]) it was -0.624; in [3] (setting [12]), -0.0317. Also, the fluorescence slope in [5] was -0.406 (inactive); in [7] it was 0.00531 (inactive). In addition, the NADPH fluorescence slope in [6] is -4.3e-05 (inactive). Also, the compound was classed as inactive in experiment [8].
As for `Cc1nc(SCC(=O)Nc2ccc3c(c2)OCO3)c(C#N)c2c1CCCC2`, the cell count in experiment [1] was found to be 490. For the same compound, the inhibition in [1] was 1.3% (inactive); in [2] it was -215% (inactive); in experiment [4], 9.37% (inactive); in experiment [9], 19.8% (inactive). In experiment [2], this compound registered a nuclei count of 145%. Besides, the z-score is -0.268 in experiment [3] (setting [10]), -1.41 in experiment [3] (setting [11]) and 0.298 in experiment [3] (setting [12]). Also, the figures for the fluorescence slope in experiment [5] and in experiment [7] were -0.472 (inactive) and 0.00555 (inactive), respectively. In addition, in experiment [6], the NADPH fluorescence slope was -4e-05 (inactive). Besides, the compound was classed as inactive in experiment [8].
Turning to `O=C(CC(c1ccc(F)cc1)c1ccco1)N1CCCC1` (stereo unspecified), the cell count in experiment [1] turned out to be 494. In addition, the inhibition in experiment [1] is -4% (inactive); in experiment [2], -36.9% (inactive); in experiment [4], 9.91% (inactive); in experiment [9], -1.73% (inactive). In experiment [2], this compound displayed a nuclei count of 182%. The z-score in experiment [3] (setting [10]) was -0.749; in experiment [3] (setting [11]), 0.895; in experiment [3] (setting [12]) it was -0.708. Also, the fluorescence slope in [5] was -0.404 (inactive); in [7], 0.00541 (inactive). In addition, the NADPH fluorescence slope in [6] is -1.7e-05 (inactive). For the same compound, the result in experiment [8] was inactive.
As for `C=CCOC(=O)C1=C(C)NC(SCC(=O)Nc2ccc(C)c(Cl)c2)=C(C#N)C1c1ccco1` (stereo unspecified), the cell count in experiment [1] turned out to be 654. Besides, the inhibition is -12.4% (inactive) in [1], -141% (inactive) in [2], 10.1% (inactive) in [4] and 6.54% (inactive) in experiment [9]. The nuclei count in experiment [2] was determined as 165%. In addition, the z-score is 0.0936 in experiment [3] (setting [10]), -0.359 in [3] (setting [11]) and 0.4 in experiment [3] (setting [12]). The fluorescence slope in experiment [5] was -0.465 (inactive); in experiment [7], 0.00959 (inactive). Moreover, the NADPH fluorescence slope in experiment [6] is -2.6e-05 (inactive). For the same compound, the outcome in [8] was inactive.
As to `c1ccc(-n2ncc3c(N4CCCC4)ncnc32)cc1`, the cell count in experiment [1] amounted to 589. Besides, the inhibition in experiment [1] was -7% (inactive); in experiment [2], 12.6% (inactive); in experiment [4], 7.42% (inactive); in [9], 15.7% (inactive). For the same compound, the nuclei count in [2] worked out at 188%. The z-score in experiment [3] (setting [10]) was 0.427; in [3] (setting [11]), 1.25; in experiment [3] (setting [12]), -0.224. Further, the fluorescence slope in experiment [5] was -0.378 (inactive); in experiment [7] it was 0.00634 (inactive). Moreover, the NADPH fluorescence slope in experiment [6] was -3.1e-05 (inactive). In [8], the compound was called inactive.
Take `Cc1ccc(Cn2ncc3c(N4CCOCC4)ncnc32)cc1`: the cell count in experiment [1] worked out at 551. The inhibition is -1.3% (inactive) in experiment [1], -9.4% (inactive) in experiment [2], 7.93% (inactive) in [4] and -4.03% (inactive) in experiment [9]. Moreover, the nuclei count in experiment [2] is 152%. The results for the z-score in experiment [3] (setting [10]), in experiment [3] (setting [11]) and in experiment [3] (setting [12]) were 0.711, -0.178 and 0.142, respectively. The fluorescence slope in [5] is -0.363 (inactive); in experiment [7], 0.00641 (inactive). Moreover, the NADPH fluorescence slope in experiment [6] was -3.8e-05 (inactive). For the same compound, the compound was called inactive in experiment [8].
